Measurements taken from ChEMBL document CHEMBL4354813, “Design, Synthesis, and Pharmacological Evaluation of Potent Positive Allosteric Modulators of the Glucagon-like Peptide-1 Receptor (GLP-1R)” (J Med Chem, 2020).
Calls of active or inactive are those of the source. The calls are words filed in the database; no cut-off is given here.

How the values were obtained:
Mus musculus [1] = test: Suppression of blood glucose concentration in ob/ob C57Bl/6J mouse model of T2DM at 4.5 mg/kg, ip and treated with 60 mg/kg, po OATP/MRP2 inhibitor rifampicin 2.5 hrs prior to oral glucose-tolerance test; format: functional, organism-based
Procedure, shortened: (§1)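 Male ob/ob mice aged 10–11 weeks, n=7, randomised on blood glucose and fasted overnight. Rifampicin 60 mg/kg p.o. 2.5 h before the oGTT, compound 30 mg/kg p.o. 1 h before, GLP1(9-36)NH2 i.p. 15 min before, each given as indicated. Glucose 2 g/kg orally. Tail-vein glucose by glucometer at 0, 15, 30, 60 and 90 min.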

Mus musculus [2] = test: Suppression of blood glucose concentration in ob/ob C57Bl/6J mouse model of T2DM at 4.5 mg/kg, ip in absence of 60 mg/kg, po OATP/MRP2 inhibitor rifampicin by oral glucose-tolerance test; format: functional, organism-based; procedure, shortened: as §1
[3] = Tmax in mouse at 10 mg/kg, po; conditions: in vivo
[4] = Cmax in mouse at 10 mg/kg, po; conditions: in vivo
[5] = biological target: T1, Glucagon-like peptide 1 receptor (Homo sapiens, UniProt P43220); test: Positive allosteric modulator activity at human GLP-1R expressed in PSC-HEK293 cells in presence of EC20 level of GLP1(9-36)NH2 incubated for 30 mins by HTRF cAMP assay relative to control; format: functional, cell-based
Procedure, shortened: (§2)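 Thaw-and-use PSC-HEK293 cells stably expressing human GLP-1R, 2000 cells/well in HBSS/20 mM HEPES/0.1% BSA with 2 mM IBMX. Enhancer format: compound dose-response plus fixed EC20 GLP1(9-36)NH2. Shift format: GLP1(9-36)NH2 dose-response plus 10 or 3 μM compound. 30 min at room temperature. HTRF cAMP read after 1 h lysis (665/620 nm). EC50 from a 4-parameter logistic fit.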

[6] = biological target: T2, Glucagon-like peptide 1 receptor (Mus musculus, UniProt O35659); test: Positive allosteric modulator activity at mouse GLP-1R expressed in PSC-HEK293 cells in presence of EC20 level of GLP1(9-36)NH2 incubated for 30 mins by HTRF cAMP assay; format: functional, cell-based
T2 sequence (O35659 whole entry): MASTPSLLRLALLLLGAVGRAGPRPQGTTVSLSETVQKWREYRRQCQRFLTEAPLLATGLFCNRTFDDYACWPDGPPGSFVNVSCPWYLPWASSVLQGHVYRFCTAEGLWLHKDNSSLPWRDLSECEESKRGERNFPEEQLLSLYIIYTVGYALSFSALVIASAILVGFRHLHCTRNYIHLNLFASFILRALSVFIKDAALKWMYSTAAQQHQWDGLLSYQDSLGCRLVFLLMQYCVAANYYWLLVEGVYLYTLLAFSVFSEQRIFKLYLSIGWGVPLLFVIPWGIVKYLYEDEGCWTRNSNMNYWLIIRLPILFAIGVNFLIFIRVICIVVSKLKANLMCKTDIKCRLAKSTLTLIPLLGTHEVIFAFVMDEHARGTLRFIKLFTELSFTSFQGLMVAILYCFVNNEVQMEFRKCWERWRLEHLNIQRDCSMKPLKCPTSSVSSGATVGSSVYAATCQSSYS

[7] = biological target: T3, Glucagon-like peptide 1 receptor (Mus musculus) (UniProt O35659); test: Positive allosteric modulator activity at mouse GLP-1R expressed in PSC-HEK293 cells in presence of EC20 level of GLP1(9-36)NH2 incubated for 30 mins by HTRF cAMP assay relative to control; format: functional, cell-based
T3 sequence (whole entry): T2 sequence (O35659 whole entry)

[8] = biological target: T1, Glucagon-like peptide 1 receptor; test: Positive allosteric modulator activity at human GLP-1R expressed in PSC-HEK293 cells in presence of EC20 level of GLP1(9-36)NH2 incubated for 30 mins by HTRF cAMP assay; format: functional, cell-based
Procedure, shortened: as §2, with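 “temperature.” for “temperature. HTRF cAMP read after 1 h lysis (665/620 nm).”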

[9] = biological target: T1, Glucagon-like peptide 1 receptor; test: Positive allosteric modulator activity at GLP-1R in human 1.1B4 cells in presence of EC20 level of GLP1(9-36)NH2 incubated for 30 mins by HTRF cAMP assay; format: functional, cell-based
Procedure, shortened: (§3)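 Human pancreatic β-cell line 1.1B4, 20,000 cells/well cultured overnight, washed twice; compound concentration-response with fixed 10 nM GLP1(9-36)NH2, 30 min. cAMP by HTRF 665/620 ratio, normalised to buffer (1x HBSS, 0.1% BSA, 1 mM IBMX; 0%) and GLP-1(7-36)NH2 (100%); 4-parameter logistic fit.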

[10] = biological target: T1, Glucagon-like peptide 1 receptor; test: Positive allosteric modulator activity at human GLP-1R expressed in PSC-HEK293 cells assessed as potentiation of GLP1(9-36)NH2-induced cAMP accumulation by measuring shift in EC50 of endogenous GLP1(9-36)NH2 at 10 uM incubated for 30 mins by HTRF cAMP assay relative to control; format: functional, cell-based
Procedure, shortened: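 Thawed frozen PSC-HEK293 cells stably expressing human GLP-1R, 2000 cells/well in HBSS/20 mM HEPES/0.1% BSA with 2 mM IBMX. Shift format: GLP1(9-36)NH2 dose-response with compound fixed at 10 or 3 µM; 30 min room temperature; cAMP by HTRF (665/620 nm ratio) after 1 h with lysis reagents; 4-parameter logistic fit; EC50 shift factor derived.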

[11] = biological target: T1, Glucagon-like peptide 1 receptor; test: Positive allosteric modulator activity at GLP-1R in human 1.1B4 cells in presence of EC20 level of GLP1(9-36)NH2 incubated for 30 mins by HTRF cAMP assay relative to control; format: functional, cell-based; procedure, shortened: as §3
[12] = biological target: T3, Glucagon-like peptide 1 receptor (Mus musculus); test: Positive allosteric modulator activity at GLP-1R in mouse MIN6-c4 cells assessed as effect on glucose-mediated increase in intracellular Ca2+ level by FLIPR assay relative to control; format: functional, cell-based
[13] = Stability in GSH assay; format: physicochemical
[14] = biological target: T1, Glucagon-like peptide 1 receptor; test: Displacement of radioactive labeled GLP-1(7-36)NH2 from human GLP-1R by radioactive ligand binding assay
[15] = Agonist activity at KATP channel (unknown origin); set-up: species or system Homo sapiens
[16] = biological target: Sodium channel protein type 2 subunit alpha (Homo sapiens) (UniProt Q99250); test: Effect on Nav1.2 (unknown origin)
[17] = biological target: Sodium channel protein type 5 subunit alpha (Homo sapiens, UniProt Q14524); test: Effect on Nav1.5 (unknown origin)
[18] = biological target: T3, Glucagon-like peptide 1 receptor (Mus musculus); test: Inhibition of 15 mM glucose-mediated increase in intracellular Ca2+ level in mouse MIN6-c4 cells at 30 uM by FLIPR assay relative to control; format: functional, cell-based

T1 sequence (P43220 whole entry): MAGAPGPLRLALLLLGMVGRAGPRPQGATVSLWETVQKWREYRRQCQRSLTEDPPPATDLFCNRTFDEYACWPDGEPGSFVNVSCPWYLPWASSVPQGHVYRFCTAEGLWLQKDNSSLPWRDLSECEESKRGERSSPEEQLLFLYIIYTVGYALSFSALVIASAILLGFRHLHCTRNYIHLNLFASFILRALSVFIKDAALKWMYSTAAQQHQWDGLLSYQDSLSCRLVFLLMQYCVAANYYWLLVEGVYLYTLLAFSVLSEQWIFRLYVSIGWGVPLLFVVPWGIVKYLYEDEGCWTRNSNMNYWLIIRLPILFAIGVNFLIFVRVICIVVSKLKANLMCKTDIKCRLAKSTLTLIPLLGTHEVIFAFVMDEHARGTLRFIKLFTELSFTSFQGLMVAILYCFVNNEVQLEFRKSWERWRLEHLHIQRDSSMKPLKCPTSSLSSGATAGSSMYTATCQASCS
Sodium channel protein type 2 subunit alpha (Homo sapiens), sequence (Q99250 whole entry, looked up): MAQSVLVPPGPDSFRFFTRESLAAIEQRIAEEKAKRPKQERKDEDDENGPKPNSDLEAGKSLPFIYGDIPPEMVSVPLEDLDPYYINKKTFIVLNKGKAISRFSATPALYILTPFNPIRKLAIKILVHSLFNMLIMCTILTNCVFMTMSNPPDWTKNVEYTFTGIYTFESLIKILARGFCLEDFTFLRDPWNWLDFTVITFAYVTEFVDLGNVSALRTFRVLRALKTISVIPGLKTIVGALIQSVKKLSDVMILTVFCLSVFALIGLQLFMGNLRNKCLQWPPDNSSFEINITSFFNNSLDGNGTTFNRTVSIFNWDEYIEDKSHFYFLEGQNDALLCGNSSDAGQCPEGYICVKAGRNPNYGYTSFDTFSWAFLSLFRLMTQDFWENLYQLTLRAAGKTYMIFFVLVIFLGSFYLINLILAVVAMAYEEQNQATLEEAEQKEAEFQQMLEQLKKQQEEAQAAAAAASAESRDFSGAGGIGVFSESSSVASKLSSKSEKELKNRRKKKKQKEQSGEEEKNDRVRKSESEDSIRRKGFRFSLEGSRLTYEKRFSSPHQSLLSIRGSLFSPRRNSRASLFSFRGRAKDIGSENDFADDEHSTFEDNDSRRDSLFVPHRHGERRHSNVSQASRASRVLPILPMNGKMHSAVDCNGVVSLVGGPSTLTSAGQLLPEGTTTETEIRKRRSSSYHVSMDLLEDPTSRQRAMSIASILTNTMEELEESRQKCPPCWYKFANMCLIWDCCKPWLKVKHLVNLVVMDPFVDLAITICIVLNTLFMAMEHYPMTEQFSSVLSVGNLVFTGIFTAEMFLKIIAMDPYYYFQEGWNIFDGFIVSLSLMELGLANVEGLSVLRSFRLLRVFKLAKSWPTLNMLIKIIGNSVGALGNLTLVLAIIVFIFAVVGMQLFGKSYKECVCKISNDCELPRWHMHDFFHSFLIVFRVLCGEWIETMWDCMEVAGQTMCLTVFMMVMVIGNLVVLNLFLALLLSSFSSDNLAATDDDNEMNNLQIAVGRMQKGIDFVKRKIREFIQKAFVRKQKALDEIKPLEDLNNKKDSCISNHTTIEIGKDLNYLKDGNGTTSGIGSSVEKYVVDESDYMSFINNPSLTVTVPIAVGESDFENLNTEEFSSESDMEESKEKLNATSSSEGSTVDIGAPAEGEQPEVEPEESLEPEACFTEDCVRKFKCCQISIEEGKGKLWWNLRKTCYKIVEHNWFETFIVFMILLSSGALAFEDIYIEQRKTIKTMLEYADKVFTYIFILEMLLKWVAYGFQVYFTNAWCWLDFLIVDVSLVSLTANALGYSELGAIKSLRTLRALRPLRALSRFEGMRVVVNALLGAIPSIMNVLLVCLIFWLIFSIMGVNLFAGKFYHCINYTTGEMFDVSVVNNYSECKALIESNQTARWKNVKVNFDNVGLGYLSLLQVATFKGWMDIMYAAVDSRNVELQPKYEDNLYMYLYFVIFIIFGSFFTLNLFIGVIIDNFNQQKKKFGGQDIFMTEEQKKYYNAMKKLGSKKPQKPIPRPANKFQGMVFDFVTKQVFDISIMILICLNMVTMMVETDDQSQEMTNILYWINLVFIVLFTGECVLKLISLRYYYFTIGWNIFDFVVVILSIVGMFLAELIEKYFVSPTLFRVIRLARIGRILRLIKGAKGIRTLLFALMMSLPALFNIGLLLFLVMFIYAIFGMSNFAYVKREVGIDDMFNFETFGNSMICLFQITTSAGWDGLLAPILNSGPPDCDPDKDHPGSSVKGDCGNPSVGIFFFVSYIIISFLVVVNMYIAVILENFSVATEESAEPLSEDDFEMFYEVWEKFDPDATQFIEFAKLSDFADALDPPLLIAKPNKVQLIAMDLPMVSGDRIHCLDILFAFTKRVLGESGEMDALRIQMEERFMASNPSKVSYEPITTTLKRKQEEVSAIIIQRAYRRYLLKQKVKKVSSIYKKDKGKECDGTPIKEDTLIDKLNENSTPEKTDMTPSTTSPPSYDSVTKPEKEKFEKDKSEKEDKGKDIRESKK
Sodium channel protein type 5 subunit alpha, sequence (Q14524 whole entry): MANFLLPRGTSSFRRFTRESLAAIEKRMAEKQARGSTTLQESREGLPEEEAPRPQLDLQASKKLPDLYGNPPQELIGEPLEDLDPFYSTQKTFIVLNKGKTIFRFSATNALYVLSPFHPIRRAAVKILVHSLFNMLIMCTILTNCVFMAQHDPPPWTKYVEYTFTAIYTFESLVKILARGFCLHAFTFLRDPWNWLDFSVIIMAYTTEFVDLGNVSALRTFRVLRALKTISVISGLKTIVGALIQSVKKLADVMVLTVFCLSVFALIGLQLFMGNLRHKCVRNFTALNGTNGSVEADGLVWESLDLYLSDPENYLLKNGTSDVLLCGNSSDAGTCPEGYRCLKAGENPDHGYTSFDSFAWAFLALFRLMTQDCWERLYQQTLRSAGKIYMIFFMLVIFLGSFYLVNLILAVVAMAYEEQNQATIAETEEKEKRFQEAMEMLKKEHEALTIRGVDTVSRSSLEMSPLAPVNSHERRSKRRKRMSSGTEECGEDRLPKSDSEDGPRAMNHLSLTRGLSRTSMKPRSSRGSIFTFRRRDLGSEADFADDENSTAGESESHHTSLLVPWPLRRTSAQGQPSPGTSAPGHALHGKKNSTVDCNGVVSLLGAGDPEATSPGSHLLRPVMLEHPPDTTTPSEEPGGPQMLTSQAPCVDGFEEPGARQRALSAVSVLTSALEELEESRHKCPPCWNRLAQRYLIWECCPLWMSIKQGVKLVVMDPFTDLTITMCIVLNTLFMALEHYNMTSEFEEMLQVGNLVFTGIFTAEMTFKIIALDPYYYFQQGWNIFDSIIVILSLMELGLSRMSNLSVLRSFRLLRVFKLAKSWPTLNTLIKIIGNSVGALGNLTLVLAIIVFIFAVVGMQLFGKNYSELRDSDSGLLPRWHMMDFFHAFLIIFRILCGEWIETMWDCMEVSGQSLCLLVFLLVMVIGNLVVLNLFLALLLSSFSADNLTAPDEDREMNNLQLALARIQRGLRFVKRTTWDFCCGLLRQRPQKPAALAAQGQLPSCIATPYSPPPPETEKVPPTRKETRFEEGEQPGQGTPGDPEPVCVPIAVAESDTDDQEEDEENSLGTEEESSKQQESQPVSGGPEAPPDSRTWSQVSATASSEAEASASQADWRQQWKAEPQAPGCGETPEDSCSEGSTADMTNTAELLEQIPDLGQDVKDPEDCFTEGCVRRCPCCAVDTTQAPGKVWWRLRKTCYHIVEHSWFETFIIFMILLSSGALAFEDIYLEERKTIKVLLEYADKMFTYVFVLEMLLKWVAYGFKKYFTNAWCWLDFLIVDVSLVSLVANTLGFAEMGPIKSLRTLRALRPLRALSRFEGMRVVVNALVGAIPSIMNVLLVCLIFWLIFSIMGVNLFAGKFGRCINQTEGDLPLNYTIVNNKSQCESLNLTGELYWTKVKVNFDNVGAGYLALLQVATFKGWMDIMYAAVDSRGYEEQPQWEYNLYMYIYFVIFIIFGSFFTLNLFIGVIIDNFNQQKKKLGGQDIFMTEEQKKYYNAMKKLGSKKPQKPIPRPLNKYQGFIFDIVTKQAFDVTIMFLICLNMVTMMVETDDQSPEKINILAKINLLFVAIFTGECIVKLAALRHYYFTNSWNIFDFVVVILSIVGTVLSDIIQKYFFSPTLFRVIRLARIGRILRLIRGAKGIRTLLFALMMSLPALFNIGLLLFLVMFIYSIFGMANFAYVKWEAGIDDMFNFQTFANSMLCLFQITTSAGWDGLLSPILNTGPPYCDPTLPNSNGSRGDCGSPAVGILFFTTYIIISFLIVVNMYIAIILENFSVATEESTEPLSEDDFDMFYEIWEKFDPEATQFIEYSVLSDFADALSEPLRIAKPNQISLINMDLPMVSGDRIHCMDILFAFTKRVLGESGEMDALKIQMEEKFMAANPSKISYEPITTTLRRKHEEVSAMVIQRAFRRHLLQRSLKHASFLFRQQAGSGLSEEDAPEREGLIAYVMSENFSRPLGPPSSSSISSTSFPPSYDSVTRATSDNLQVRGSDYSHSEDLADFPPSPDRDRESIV

CC[C@H](C)[C@H](NC(=O)[C@H](Cc1ccccc1)NC(=O)[C@H](CCC(=O)O)NC(=O)[C@H](CCCCN)NC(=O)[C@H](C)NC(=O)[C@H](C)NC(=O)[C@H](CCC(N)=O)NC(=O)CNC(=O)[C@H](CCC(=O)O)NC(=O)[C@H](CC(C)C)NC(=O)[C@H](Cc1ccc(O)cc1)NC(=O)[C@H](CO)NC(=O)[C@H](CO)NC(=O)[C@@H](NC(=O)[C@H](CC(=O)O)NC(=O)[C@H](CO)NC(=O)[C@@H](NC(=O)[C@H](Cc1ccccc1)NC(=O)[C@@H](NC(=O)CNC(=O)[C@@H](N)CCC(=O)O)[C@@H](C)O)[C@@H](C)O)C(C)C)C(=O)N[C@@H](C)C(=O)N[C@@H](Cc1c[nH]c2ccccc12)C(=O)N[C@@H](CC(C)C)C(=O)N[C@H](C(=O)N[C@@H](CCCCN)C(=O)NCC(=O)N[C@@H](CCCNC(=N)N)C(N)=O)C(C)C
Activity (Mus musculus [1]): inactive
Activity (Mus musculus [2]): inactive

CO[C@H]1/C=C/O[C@@]2(C)Oc3c(C)c(O)c4c(O)c(c(/C=N/N5CCN(C)CC5)c(O)c4c3C2=O)NC(=O)/C(C)=C\C=C\[C@H](C)[C@H](O)[C@@H](C)[C@@H](O)[C@@H](C)[C@H](OC(C)=O)[C@@H]1C [RIFAMPIN]
Tmax [3]: 1.5 h
Cmax [4]: 13 µM

Cc1cc(-n2nc3c(c2-n2ccn(-c4ccc5c(cnn5C)c4F)c2=O)[C@H](C)N(C(=O)c2cc4cc([C@H]5CCOC(C)(C)C5)ccc4n2[C@@]2(c4noc(=O)[nH]4)C[C@@H]2C)CC3)cc(C)c1F [ORFORGLIPRON]
Emax [5]: 91%
EC50 [6]: 0.3 µM
Emax [7]: 100%

CC(C)(C)OC(=O)n1c2c(c3ccccc31)C[C@H]1C(=O)NC[C@@H]2N1C(=O)CC1CCC(F)(F)CC1
EC50 [8]: 0.005 µM
Emax [5]: 99%
EC50 [9]: Not Active
Ratio EC50 [10]: 3800
Emax [11]: inactive
fold change (FC) [12]: inactive
Stability [13]: Stable
inhibition [14]: inactive
EC50 [15]: 2.67 µM
Activity [16]: Active
Activity [17]: Active

CC1=Nc2ccc(Cl)cc2S(=O)(=O)N1
inhibition [18]: Active
